This note sets out measurements from PubChem BioAssay AID492966 (Southern Research Specialized Biocontainment Screening …, 2010).

Activity calls are given as the source filed them.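 The calls were made as follows: active = compounds that block at least half of the virus-caused cell damage; inactive = the rest.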

This experiment deals with HEp-2 RSV Long CPE inhibition, luminescence. The experiment is described as follows: RSV cytopathic effect inhibition in HEp-2, dose response, cell-based, RSV Long, luminescence, synthesized compounds, set 3 (AID 492966). The method, boiled down: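 Test system: RSV Long-infected HEp-2 cells; Dosing: 8 doses, 1:2 steps, 0.39–50 µM, 0.5% DMSO; Timing: 6 days at 37 °C; Evaluation: % CPE inhibition and IC50 from bounded 4-parameter fit; Detection: luminescence-based cytopathic effect measurement; Replicates: triplicate wells; Also added: RSV Long, MOI 0.45.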
In general terms: Protection from cytopathic effect is a common read-out in antiviral testing.

Regarding `Cc1ccccc1NC(=O)[C@@H]1CCCN1S(=O)(=O)c1cccc2cccnc12`, the IC50 (in general, the concentration needed to halve the response being measured) was 16.5 µM.

Turning to `Cc1ccc(NC(=O)[C@@H]2CCCN2S(=O)(=O)c2cccc3cccnc23)cc1`, the IC50 is > 50 µM (inactive).

For `O=C(Nc1ccc(Cl)cc1Cl)[C@@H]1CCCN1S(=O)(=O)c1cccc2cccnc12`, the IC50 was > 50 µM (inactive).
